Compound activity: PubChem BioAssay, Johns Hopkins Ion Channel Center
Only some compounds are listed: those with a hit (about 3.7% of all), similar ones and a draw of the others.
KCNK3 block: human KCNK3 channel inhibitors, primary screen, CHO cells, FluxOR thallium flux, B-score; actives 0.84% (n = 340,000); B-score at 10 µM; FluxOR fluorescence; active compounds read low; Potassium channel subfamily K member 3 (Homo sapiens), O14649;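 active = B-score under library mean minus 4 SD, starting fluorescence ratio at most library mean plus 5 SD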;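 note: more negative B-score means stronger inhibition of thallium flux through KCNK3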
KCNK9 inh: KCNK9 potassium channel inhibitors, primary screen, HEK293 cells, thallium flux. FluxOR thallium flux fluorescence; active compounds read low. AID 488922, 2010. B-score at 10 µM. Potassium channel subfamily K member 9 (Homo sapiens), Q9NPC2. actives 1.2% (n = 310,000);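 active = ratio B-score over 3 SD below the library mean, with starting fluorescence within 5 SD of its mean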;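 note: negative B-score means less thallium flux so channel inhibition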
Kir21 block: inhibitors of mouse Kir2.1 inward-rectifier potassium channel; Inward rectifier potassium channel 2 (Mus musculus), P35561; actives 0.85% (n = 310,000); B-score at 10 µM; HEK293-Kir2.1, FluxOR thallium flux fluorescence; active compounds read low;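 active = fluorescence ratio B-score at or below minus 3 SD of library scores, with starting-brightness B-score within 2 SD, cut at about -4.2 in these data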;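 note: channel flux triggered by added potassium and thallium sulfate stimulus; B-score of peak minus minimum fluorescence over baseline after thallium stimulus; more negative B-score means stronger Kir2.1 block with less thallium influx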
Target sequence (P35561 whole entry, looked up): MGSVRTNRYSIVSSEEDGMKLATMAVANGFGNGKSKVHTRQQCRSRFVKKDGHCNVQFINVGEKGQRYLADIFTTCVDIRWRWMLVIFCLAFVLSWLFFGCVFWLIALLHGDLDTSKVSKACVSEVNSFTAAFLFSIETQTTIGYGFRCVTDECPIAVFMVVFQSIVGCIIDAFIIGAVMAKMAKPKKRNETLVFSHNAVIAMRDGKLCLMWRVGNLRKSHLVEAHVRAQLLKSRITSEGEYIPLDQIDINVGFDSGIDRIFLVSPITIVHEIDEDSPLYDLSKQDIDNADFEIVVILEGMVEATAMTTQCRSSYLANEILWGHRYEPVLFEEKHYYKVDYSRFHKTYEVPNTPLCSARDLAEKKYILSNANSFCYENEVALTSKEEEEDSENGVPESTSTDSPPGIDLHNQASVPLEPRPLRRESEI
KCNQ1 inh: inhibitors of human KCNQ1 channel, primary screen, cell-based, thallium flux, high-throughput; actives 1.3% (n = 310,000); Potassium voltage-gated channel subfamily KQT member 1 (Homo sapiens), P51787; CHO-K1 KCNQ1, FluxOR thallium flux fluorescence; active compounds read high; B-score at 10 µM;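 active = compounds whose thallium flux B-score, printed positive for inhibition, exceeds three library SD while starting fluorescence stays within three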;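 note: channel opened by potassium depolarization with thallium stimulus after 20 min compound exposure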
hERG protect: hERG rescue from dofetilide block, primary screen, cell-based, CHO-hERG, FluxOR thallium flux, dofetilide IC70; dofetilide IC70 present; activation (rescue from dofetilide block), less the hit threshold, % at 10 µM; actives 0.51% (n = 310,000);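 active = activation above the mean of controls blocked by dofetilide plus 5 SD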;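 note: thallium influx through hERG after potassium depolarization seen as dye fluorescence rise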
KCNQ1 pot: potentiators or activators of KCNQ1 channel, primary screen, cell-based, thallium flux, high-throughput; Potassium voltage-gated channel subfamily KQT member 1 (Homo sapiens), P51787; B-score at 10 µM; actives 0.35% (n = 310,000); CHO-K1 KCNQ1, thallium flux FluxOR fluorescence; active compounds read high;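 active = fluorescence ratio B-score, a plate-corrected score, at least three library SD, with initial intensity B-score within 5 SD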
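Medium – assay buffer, equal DMSO in all wells · Material – CHO-K1 cell line with stable KCNQ1 potassium channel expression · Signal – kinetic FluxOR thallium fluorescence, 10-s 1-Hz baseline, 110-s post-stimulus read · Compound – single concentration per compound, DMSO matched to controls · Schedule – 37 °C overnight plating, 90-min dark dye load, 20-min compound pretreatment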
KCNK9 block conf: KCNK9 potassium channel inhibitors, confirmation, HEK293 cells, thallium flux, duplicate; FluxOR thallium flux fluorescence; inhibition, % at 10 µM; shares compounds with KCNK9 inh; AID 492992, 2010; actives 43% (n = 4,900);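 active = thallium signal inhibited by more than 5 SD of the compound-free buffer control wells, on both duplicate plates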;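 note: 0% = assay buffer control wells without compound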
Kir21 sel: mouse Kir2.1 channel inhibition, confirmation, selectivity assay for KCNK9 modulator project, cell-based, HEK293, thallium flux; Kir2.1 cells, FluxOR thallium flux fluorescence; shares compounds with KCNK9 inh; inhibition, % at 10 µM; AID 492993, 2010; actives 4% (n = 4,900);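 active = thallium signal drop more than 5 SD beyond the mean of the no-compound control wells, seen in both duplicate plates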;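 note: signal is fluorescence rise after thallium addition divided by baseline fluorescence; plate controls were assay buffer only for no effect and full block by chlorpromazine control for full effect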
HEK293 Tl ctr: thallium flux in non-induced HEK293 cells, confirmation, counter-screen for KCNK9 inhibitor project, cell-based, second counter screen, non-induced KCNK9-HEK293. inhibition, % at 10 µM. AID 492997, 2010. shares compounds with KCNK9 inh. FluxOR thallium flux. actives 40% (n = 4,900);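 active = thallium signal drop beyond 5 SD of the untreated control mean, on both duplicate plates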;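 note: plate controls were buffer only IC0 wells for no effect and SID17386958 at its maximal inhibitory level for full effect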
Starred values were filed as active, the others as inactive.

Results for CSc1nc(C)c(Cc2ccccc2)c(=O)[nH]1 ?
KCNK3 block: inactive; KCNK9 inh: inactive; Kir21 block: -0.38; KCNQ1 inh: inactive; hERG protect: -5; KCNQ1 pot: inactive

How did Cc1c(N=C2SCC(=O)N2/N=C\c2ccc(Br)cc2)c(=O)n(-c2ccccc2)n1C do in these assays?
KCNK3 block: inactive; KCNK9 inh: inactive; Kir21 block: 1.1; KCNQ1 inh: inactive; hERG protect: -9; KCNQ1 pot: inactive

Results for C/C(CCc1ccco1)=N/NC(=O)CCC(=O)Nc1ccc(Br)cc1 ?
KCNK3 block: inactive; KCNK9 inh: inactive; Kir21 block: 0.46; KCNQ1 inh: inactive; hERG protect: -5; KCNQ1 pot: inactive

How did COc1ccccc1CN1CCN(Cc2nc(-c3ccccc3)no2)CC1 do in these assays?
KCNK3 block: inactive; KCNK9 inh: inactive; Kir21 block: -0.67; KCNQ1 inh: inactive; hERG protect: -14; KCNQ1 pot: inactive

What do the screens show for `Clc1cccc(C2CCN(Cc3nc(COc4ccccc4)no3)C2)c1` (centres undefined)?
KCNK3 block: inactive; KCNK9 inh: inactive; Kir21 block: 0.04; KCNQ1 inh: inactive; hERG protect: -13; KCNQ1 pot: inactive; KCNK9 block conf: inactive; Kir21 sel: inactive; HEK293 Tl ctr: inactive

Results for CC(Oc1ccc(Br)cc1)c1nc2c3ccccc3nc(=S)n2[nH]1 (centres undefined) ?
KCNK3 block: inactive; KCNK9 inh: inactive; Kir21 block: 0.37; KCNQ1 inh: inactive; hERG protect: 0; KCNQ1 pot: 10*; KCNK9 block conf: inactive; Kir21 sel: inactive; HEK293 Tl ctr: inactive

How did O=S(=O)(c1cccc2nsnc12)N1CCN(Cc2ccccc2)CC1 do in these assays?
KCNK3 block: inactive; KCNK9 inh: inactive; Kir21 block: -0.66; KCNQ1 inh: inactive; hERG protect: -8; KCNQ1 pot: inactive; KCNK9 block conf: inactive; Kir21 sel: inactive; HEK293 Tl ctr: inactive

Results for CC(C)(C)C(=O)Nc1nnc(SCC(=O)NC2CCCC2)s1 ?
KCNK3 block: inactive; KCNK9 inh: inactive; Kir21 block: 1.6; KCNQ1 inh: inactive; hERG protect: -6; KCNQ1 pot: inactive

What do the screens show for `Nc1nc(SCC(=O)Nc2ccccc2C(F)(F)F)[nH]c(=O)c1-c1ccccc1`?
KCNK3 block: inactive; KCNK9 inh: inactive; Kir21 block: -0.55; KCNQ1 inh: inactive; hERG protect: -3; KCNQ1 pot: inactive

How did CN(CCCC1CCCC1)C(=O)c1cc(COc2c(F)cccc2F)on1 do in these assays?
KCNK3 block: inactive; KCNK9 inh: inactive; Kir21 block: -0.73; KCNQ1 inh: inactive; hERG protect: -8; KCNQ1 pot: inactive; KCNK9 block conf: inactive; Kir21 sel: inactive; HEK293 Tl ctr: 22%*
